Results pooled from the literature.
Protocols differ between the studies behind these lines.
ERG11: Lanosterol 14-alpha demethylase (ERG11, Candida albicans, UniProt P10613)
ST14: Suppressor of tumorigenicity 14 protein (ST14, Homo sapiens, UniProt Q9Y5Y6)
Integrin alpha-V/beta-6: Integrin alpha-V/beta-6 (Homo sapiens, UniProt P06756+P18564)
HTR7: 5-hydroxytryptamine receptor 7 (HTR7, Homo sapiens, UniProt P34969)

`OC(COc1ccc(-c2nnco2)cc1)CN1CCN(CC(O)COc2ccc(-c3nnco3)cc2)CC1` (centres unmarked) gave an IC50 of over 50 µM (ERG11; enzyme activity; inhibitor; mass spectrometry).
The IC50 of `CCN1CCN(Cc2ccc(Nc3ncc(F)c(-c4cc(F)c5nc6n(c5c4)[C@H](C)CCC6)n3)nc2)CC1` is reported as 0.0212 µM (Multidrug and toxin extrusion protein 1 (SLC47A1, Homo sapiens, UniProt Q96FL8); enzyme activity; inhibitor).
For `O=S(=O)(c1ccc(OCC(O)CN2CCCC2)c(Cl)c1)c1ccc(OCC(O)CN2CCCC2)c(Cl)c1` (centres unmarked), the IC50 was over 50 µM (ERG11; enzyme activity; inhibitor; mass spectrometry).
For `COCCC(=O)N[C@@H](CCC(N)=O)C(=O)N[C@@H](Cc1ccccc1)C(=O)N[C@@H](CCCNC(=N)N)C(=O)c1nc2ccccc2s1`, the Ki was 0.94 nM (ST14; cell-free assay).
With `Cc1cc(O)c2c(=O)c3c(O)cc(O)c4c5c(O)cc(O)c6c(=O)c7c(O)cc(C)c8c1c2c(c34)c(c78)c65` the Kd was 3.68 µM (Calreticulin (CALR, Homo sapiens, UniProt P27797); binding; MST).
For `CC1=CC(=O)[C@@H](O)[C@]2(C)[C@H]3[C@@H](O)[C@H](O)[C@@]4(C)OC[C@@]35[C@@H](C[C@@H]12)OC(=O)[C@H](O)[C@]54O`, the Kd was 6.57 µM (Serine/threonine-protein kinase pim-1 (PIM1, Homo sapiens, UniProt P11309); binding; SPR).
With `CS(=O)(=O)N[C@@H](CCC(N)=O)C(=O)N[C@@H](Cc1ccccc1)C(=O)N[C@@H](CCCNC(=N)N)C(=O)c1nccs1` the Ki was 17 nM (ST14; cell-free assay).
`C[C@@H](O)[C@H](NC(=O)C(C)(C)NC(=O)[C@@H](N)CS)C(=O)N[C@@H](CCCNC(=N)N)C(=O)NCC(=O)N[C@@H](CC(=O)O)C(=O)N[C@@H](Cc1cccnc1)C(=O)N1CC(F)(F)C[C@H]1C(N)=O` gave a Kd of 54.9 µM (Integrin alpha-V/beta-6; binding; BLI).
`COc1cc2c(cc1OC)CN(CCc1ccc(NC(=O)c3cccc4c(=O)c5cccc(OC)c5[nH]c34)cc1)CC2` has a Ki of 235 nM (HTR7; cell-free assay).
The Ki of `CCCCC1CNC2CCc3ccc(OC)cc3C12` (racemic) is reported as 586 nM (HTR7; ligand displacement; radioligand).
`CC(C)(NC(=O)[C@@H](N)CS)C(=O)N[C@@H](CO)C(=O)N[C@@H](CCCNC(=N)N)C(=O)NCC(=O)N[C@@H](CC(=O)O)C(=O)N[C@@H](Cc1c(F)c(F)c(F)c(F)c1F)C(=O)N1CCC(F)(F)C[C@H]1C(N)=O` gave a Kd of 70.4 µM (Integrin alpha-V/beta-6; binding; BLI).
